As a reminder, the IC50 is the concentration that gives 50% inhibition.

In assay [1] the target is Mitogen-activated protein kinase 12 (Homo sapiens) (UniProt P53778). Kind of assay: Inhibition of p38-gamma assessed as remaining enzyme activity at 1 uM relative to DMSO.
For assay [2], the target named is Serine/threonine-protein kinase 26 (Homo sapiens) (UniProt Q9P289). Kind of assay: Inhibition of MST4 assessed as remaining enzyme activity at 1 uM relative to DMSO. In short, it runs like this:
(§1)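 Radiometric kinase assay run robotically at room temperature for 30 min. Contained 10 mM magnesium acetate and [γ-33P]ATP (800 cpm/pmol) at 5, 20 or 50 μM, chosen per kinase to be at or below its ATP Km. Reactions were started with MgATP, stopped with orthophosphoric acid and spotted onto P81 filters. Result is mean % activity of duplicates at one inhibitor concentration versus DMSO control.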

For assay [3], the target named is Rho-associated protein kinase 2 (Homo sapiens) (UniProt O75116). The experiment in a line: Inhibition of ROCK2 assessed as remaining enzyme activity at 1 uM relative to DMSO.
In assay [4] the target is Tyrosine-protein kinase Blk (Homo sapiens) (UniProt P51451). Kind of assay: Binding affinity to BLK assessed as percentage of kinase remaining bound to the bead at 1 uM by T7 phage display based binding assay. The method, boiled down:
(§2)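 Competition binding assay run by a contract lab. Each kinase was expressed as a fusion to T7 phage, full-length for small kinases and catalytic domain for large ones. Phage were mixed with an immobilized known kinase inhibitor on streptavidin magnetic beads and with test compound at a single 1 μM. Kinase/phage still bound to the beads was quantified by qPCR and expressed as % of DMSO control.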

Assay [5] has as its target Receptor-interacting serine/threonine-protein kinase 2 (Homo sapiens) (UniProt O43353). Kind of assay: Binding affinity to RIPK2 assessed as percentage of kinase remaining bound to the bead at 1 uM by T7 phage display based binding assay. The method, boiled down: as §2
Assay [6] deals with MAP/microtubule affinity-regulating kinase 3 (Homo sapiens) (UniProt P27448). The experiment in a line: Inhibition of MARK3 assessed as remaining enzyme activity at 1 uM relative to DMSO. The method, boiled down:
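Radiometric kinase assay run robotically at room temperature for 30 min, linear in time and enzyme. Conditions: 10 mM magnesium acetate, [γ-33P]ATP (800 cpm/pmol) at 5, 20 or 50 μM per kinase, at or below its ATP Km. Started with MgATP and stopped with orthophosphoric acid, then spotted on P81 filters. Reported as mean % activity of duplicates versus DMSO controls.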

For assay [7], the target named is Tyrosine-protein kinase Lyn (Homo sapiens) (UniProt P07948). The experiment in a line: Binding affinity to LYN assessed as percentage of kinase remaining bound to the bead at 1 uM by T7 phage display based binding assay. In short, it runs like this:
as §2

The target in assay [8] is Serine/threonine-protein kinase SIK3 (Homo sapiens) (UniProt Q9Y2K2). Kind of assay: Binding affinity to QSK assessed as percentage of kinase remaining bound to the bead at 1 uM by T7 phage display based binding assay. The method, boiled down:
as §2

Assay [9] deals with Serine/threonine-protein kinase 32A (Homo sapiens) (UniProt Q8WU08). Kind of assay: Binding affinity to YANK1 assessed as percentage of kinase remaining bound to the bead at 1 uM by T7 phage display based binding assay. In short, it runs like this: as §2
Serine/threonine-protein kinase 32A (Homo sapiens), sequence (Q8WU08 whole entry): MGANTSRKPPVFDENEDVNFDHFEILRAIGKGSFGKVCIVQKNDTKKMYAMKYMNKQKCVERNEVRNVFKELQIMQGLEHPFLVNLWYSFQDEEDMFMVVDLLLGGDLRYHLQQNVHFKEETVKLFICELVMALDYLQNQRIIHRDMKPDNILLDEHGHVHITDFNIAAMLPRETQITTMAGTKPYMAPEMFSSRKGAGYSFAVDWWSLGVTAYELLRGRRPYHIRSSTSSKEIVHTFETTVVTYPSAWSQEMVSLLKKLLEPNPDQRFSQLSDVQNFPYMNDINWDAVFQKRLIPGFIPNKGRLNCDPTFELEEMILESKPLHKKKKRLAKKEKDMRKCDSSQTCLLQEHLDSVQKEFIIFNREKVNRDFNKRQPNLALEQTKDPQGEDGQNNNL
Assay [10] deals with Homeodomain-interacting protein kinase 2 (Homo sapiens) (UniProt Q9H2X6). The experiment in a line: Inhibition of HIPK2 assessed as remaining enzyme activity at 1 uM relative to DMSO. The method, boiled down:
(§3)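 Dundee kinase panel, radiometric: [γ-33P]ATP (800 cpm/pmol) at 5, 20 or 50 μM, at or below each kinase's ATP Km; 10 mM magnesium acetate; robotic, room temperature, 30 min. Reactions started with MgATP, stopped with orthophosphoric acid, spotted onto P81 filters. Inhibitor tested at a single concentration; mean % activity of duplicates relative to DMSO control.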

For assay [11], the target named is Tyrosine-protein kinase Lck (Homo sapiens) (UniProt P06239). The experiment in a line: Inhibition of Lck assessed as remaining enzyme activity at 1 uM relative to DMSO. In short, it runs like this:
as §1

Assay [12] concerns the target Proto-oncogene tyrosine-protein kinase receptor Ret (Homo sapiens) (UniProt P07949). Kind of assay: Binding affinity to RET assessed as percentage of kinase remaining bound to the bead at 1 uM by T7 phage display based binding assay. The method, boiled down: as §2
Assay [13] deals with Calcium/calmodulin-dependent protein kinase kinase 2 (Homo sapiens) (UniProt Q96RR4). Kind of assay: Inhibition of CAMKKbeta assessed as remaining enzyme activity at 1 uM relative to DMSO. The method, boiled down: as §3
The next assay addresses Ephrin type-A receptor 1 (Homo sapiens, UniProt P21709). The experiment in a line: Inhibition of EphA1 by [gamma33-P]ATP based assay.
Assay [14] concerns the target Serine/threonine-protein kinase pim-1 (Homo sapiens) (UniProt P11309). Kind of assay: Inhibition of PIM1 assessed as remaining enzyme activity at 1 uM relative to DMSO. The method, boiled down:
as §1

In assay [15] the target is Insulin receptor (Homo sapiens) (UniProt P06213). Kind of assay: Inhibition of histidine-tagged IR assessed as remaining enzyme activity at 1 uM relative to DMSO.
The target in assay [16] is Discoidin domain-containing receptor 2 (Homo sapiens) (UniProt Q16832). Kind of assay: Binding affinity to DDR2 assessed as percentage of kinase remaining bound to the bead at 1 uM by T7 phage display based binding assay. The method, boiled down: as §2
Assay [17] has as its target Receptor tyrosine-protein kinase erbB-3 (Homo sapiens) (UniProt P21860). Kind of assay: Binding affinity to ERBB3 assessed as percentage of kinase remaining bound to the bead at 1 uM by T7 phage display based binding assay. The method, boiled down: as §2
In assay [18] the target is Serine/threonine-protein kinase 32B (Homo sapiens) (UniProt Q9NY57). The experiment in a line: Binding affinity to YANK2 assessed as percentage of kinase remaining bound to the bead at 1 uM by T7 phage display based binding assay. The method, boiled down: as §2
Assay [19] has as its target Dual specificity tyrosine-phosphorylation-regulated kinase 1A (Homo sapiens) (UniProt Q13627). Kind of assay: Inhibition of DYRK1A assessed as remaining enzyme activity at 3 uM relative to DMSO.
Assay [20] is described as follows: Inhibition of Aurora assessed as remaining enzyme activity at 3 uM relative to DMSO. In short, it runs like this: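 Panel assay run robotically at room temperature for 30 min with 10 mM magnesium acetate and [γ-33P]ATP (800 cpm/pmol) at 5, 20 or 50 μM, chosen per kinase to be at or below its ATP Km. Reactions were started with MgATP, stopped with orthophosphoric acid and spotted on P81 filters. Activity is the mean of duplicates at a single inhibitor concentration, as % of DMSO control.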

Assay [21] addresses SRSF protein kinase 1 (Homo sapiens) (UniProt Q96SB4). Kind of assay: Inhibition of SRPK1 assessed as remaining enzyme activity at 3 uM relative to DMSO.
The target of assay [22] is Ephrin type-A receptor 2 (Homo sapiens) (UniProt P29317). The experiment in a line: Inhibition of EPHA2 assessed as remaining enzyme activity at 3 uM relative to DMSO. In short, it runs like this: as §3
Ephrin type-A receptor 2 (Homo sapiens), sequence (P29317 whole entry): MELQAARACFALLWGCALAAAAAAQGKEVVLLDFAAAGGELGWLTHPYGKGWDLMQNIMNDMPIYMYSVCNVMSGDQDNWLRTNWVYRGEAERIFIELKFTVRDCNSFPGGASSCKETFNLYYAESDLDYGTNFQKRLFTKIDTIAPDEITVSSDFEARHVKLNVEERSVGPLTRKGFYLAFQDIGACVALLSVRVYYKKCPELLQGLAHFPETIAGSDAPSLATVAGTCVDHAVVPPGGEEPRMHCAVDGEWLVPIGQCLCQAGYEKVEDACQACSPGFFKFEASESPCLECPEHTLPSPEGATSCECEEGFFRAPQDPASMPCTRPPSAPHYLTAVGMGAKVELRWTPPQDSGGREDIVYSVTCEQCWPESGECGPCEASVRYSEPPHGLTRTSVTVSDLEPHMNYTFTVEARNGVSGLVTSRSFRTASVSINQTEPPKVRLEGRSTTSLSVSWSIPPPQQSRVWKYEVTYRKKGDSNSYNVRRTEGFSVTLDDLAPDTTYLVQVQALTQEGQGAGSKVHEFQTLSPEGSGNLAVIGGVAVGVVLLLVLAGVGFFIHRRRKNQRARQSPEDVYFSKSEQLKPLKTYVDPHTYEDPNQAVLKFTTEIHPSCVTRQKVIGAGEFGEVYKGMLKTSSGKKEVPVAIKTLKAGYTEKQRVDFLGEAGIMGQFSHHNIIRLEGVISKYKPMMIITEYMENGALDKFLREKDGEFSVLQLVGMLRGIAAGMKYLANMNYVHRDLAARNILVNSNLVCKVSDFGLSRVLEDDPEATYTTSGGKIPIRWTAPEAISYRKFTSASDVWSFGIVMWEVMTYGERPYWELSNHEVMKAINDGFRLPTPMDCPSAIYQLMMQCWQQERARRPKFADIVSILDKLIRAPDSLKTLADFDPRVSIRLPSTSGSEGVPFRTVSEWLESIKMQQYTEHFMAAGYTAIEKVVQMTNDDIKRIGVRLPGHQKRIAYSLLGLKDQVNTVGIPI
For assay [23], the target named is MAP kinase-activated protein kinase 5 (Homo sapiens) (UniProt Q8IW41). Kind of assay: Inhibition of PRAK assessed as remaining enzyme activity at 3 uM relative to DMSO.
Assay [24] addresses Mitogen-activated protein kinase kinase kinase 11 (Homo sapiens) (UniProt Q16584). Kind of assay: Inhibition of MLK3 assessed as remaining enzyme activity at 3 uM relative to DMSO. In short, it runs like this: as §1
In assay [25] the target is Mitogen-activated protein kinase 1 (Homo sapiens) (UniProt P28482). The experiment in a line: Inhibition of ERK2 assessed as remaining enzyme activity at 3 uM relative to DMSO. The method, boiled down:
as §3

Receptor-interacting serine/threonine-protein kinase 2 (Homo sapiens), sequence (O43353 whole entry): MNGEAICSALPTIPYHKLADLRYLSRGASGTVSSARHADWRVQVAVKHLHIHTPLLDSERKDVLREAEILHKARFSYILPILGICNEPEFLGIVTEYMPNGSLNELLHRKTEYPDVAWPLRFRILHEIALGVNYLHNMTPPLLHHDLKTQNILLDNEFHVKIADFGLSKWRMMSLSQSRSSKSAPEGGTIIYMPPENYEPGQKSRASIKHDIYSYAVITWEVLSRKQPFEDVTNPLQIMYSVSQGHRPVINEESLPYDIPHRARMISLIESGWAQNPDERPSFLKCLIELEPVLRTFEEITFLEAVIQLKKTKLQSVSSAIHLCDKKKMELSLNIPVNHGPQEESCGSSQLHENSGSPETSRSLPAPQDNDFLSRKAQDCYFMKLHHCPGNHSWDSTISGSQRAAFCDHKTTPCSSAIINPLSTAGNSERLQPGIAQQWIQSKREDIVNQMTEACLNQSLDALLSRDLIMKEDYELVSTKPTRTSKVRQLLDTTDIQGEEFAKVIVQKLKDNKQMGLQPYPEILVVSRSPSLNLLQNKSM
Receptor tyrosine-protein kinase erbB-3 (Homo sapiens), sequence (P21860 whole entry): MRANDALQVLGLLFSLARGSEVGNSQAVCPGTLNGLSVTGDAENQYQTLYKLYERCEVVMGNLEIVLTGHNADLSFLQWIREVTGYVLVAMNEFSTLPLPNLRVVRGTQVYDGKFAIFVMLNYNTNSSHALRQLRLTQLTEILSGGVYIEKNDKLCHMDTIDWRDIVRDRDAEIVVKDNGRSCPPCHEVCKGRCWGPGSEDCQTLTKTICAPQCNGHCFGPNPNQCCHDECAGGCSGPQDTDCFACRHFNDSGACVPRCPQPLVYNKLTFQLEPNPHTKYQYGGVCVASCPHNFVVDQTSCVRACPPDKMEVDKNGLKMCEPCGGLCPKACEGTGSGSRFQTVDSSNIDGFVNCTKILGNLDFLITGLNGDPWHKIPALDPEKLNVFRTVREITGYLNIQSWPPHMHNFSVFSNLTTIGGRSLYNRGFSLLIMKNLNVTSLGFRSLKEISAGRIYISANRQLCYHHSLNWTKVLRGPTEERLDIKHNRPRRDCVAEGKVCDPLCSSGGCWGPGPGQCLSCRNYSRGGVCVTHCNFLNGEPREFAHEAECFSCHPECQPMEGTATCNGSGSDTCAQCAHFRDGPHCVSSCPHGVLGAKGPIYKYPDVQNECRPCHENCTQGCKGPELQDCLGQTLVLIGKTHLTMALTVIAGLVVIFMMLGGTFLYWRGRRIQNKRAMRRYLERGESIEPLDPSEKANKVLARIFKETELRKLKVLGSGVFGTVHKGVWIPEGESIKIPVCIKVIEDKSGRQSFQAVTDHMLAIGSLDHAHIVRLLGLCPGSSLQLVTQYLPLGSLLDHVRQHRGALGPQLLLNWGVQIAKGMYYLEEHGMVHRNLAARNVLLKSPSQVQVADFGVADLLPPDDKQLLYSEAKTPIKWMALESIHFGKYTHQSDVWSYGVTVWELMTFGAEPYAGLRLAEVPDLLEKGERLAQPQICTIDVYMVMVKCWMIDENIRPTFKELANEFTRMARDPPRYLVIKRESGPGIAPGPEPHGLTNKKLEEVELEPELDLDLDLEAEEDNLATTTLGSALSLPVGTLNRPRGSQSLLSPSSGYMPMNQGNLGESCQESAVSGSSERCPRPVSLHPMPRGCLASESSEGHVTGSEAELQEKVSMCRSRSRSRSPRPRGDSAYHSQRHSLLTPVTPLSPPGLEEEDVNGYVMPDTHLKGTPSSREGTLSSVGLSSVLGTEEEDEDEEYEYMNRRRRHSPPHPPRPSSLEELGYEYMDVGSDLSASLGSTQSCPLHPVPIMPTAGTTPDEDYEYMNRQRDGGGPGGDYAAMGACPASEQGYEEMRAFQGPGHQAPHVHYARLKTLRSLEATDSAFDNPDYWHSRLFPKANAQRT
Serine/threonine-protein kinase SIK3 (Homo sapiens), sequence (Q9Y2K2 whole entry, looked up): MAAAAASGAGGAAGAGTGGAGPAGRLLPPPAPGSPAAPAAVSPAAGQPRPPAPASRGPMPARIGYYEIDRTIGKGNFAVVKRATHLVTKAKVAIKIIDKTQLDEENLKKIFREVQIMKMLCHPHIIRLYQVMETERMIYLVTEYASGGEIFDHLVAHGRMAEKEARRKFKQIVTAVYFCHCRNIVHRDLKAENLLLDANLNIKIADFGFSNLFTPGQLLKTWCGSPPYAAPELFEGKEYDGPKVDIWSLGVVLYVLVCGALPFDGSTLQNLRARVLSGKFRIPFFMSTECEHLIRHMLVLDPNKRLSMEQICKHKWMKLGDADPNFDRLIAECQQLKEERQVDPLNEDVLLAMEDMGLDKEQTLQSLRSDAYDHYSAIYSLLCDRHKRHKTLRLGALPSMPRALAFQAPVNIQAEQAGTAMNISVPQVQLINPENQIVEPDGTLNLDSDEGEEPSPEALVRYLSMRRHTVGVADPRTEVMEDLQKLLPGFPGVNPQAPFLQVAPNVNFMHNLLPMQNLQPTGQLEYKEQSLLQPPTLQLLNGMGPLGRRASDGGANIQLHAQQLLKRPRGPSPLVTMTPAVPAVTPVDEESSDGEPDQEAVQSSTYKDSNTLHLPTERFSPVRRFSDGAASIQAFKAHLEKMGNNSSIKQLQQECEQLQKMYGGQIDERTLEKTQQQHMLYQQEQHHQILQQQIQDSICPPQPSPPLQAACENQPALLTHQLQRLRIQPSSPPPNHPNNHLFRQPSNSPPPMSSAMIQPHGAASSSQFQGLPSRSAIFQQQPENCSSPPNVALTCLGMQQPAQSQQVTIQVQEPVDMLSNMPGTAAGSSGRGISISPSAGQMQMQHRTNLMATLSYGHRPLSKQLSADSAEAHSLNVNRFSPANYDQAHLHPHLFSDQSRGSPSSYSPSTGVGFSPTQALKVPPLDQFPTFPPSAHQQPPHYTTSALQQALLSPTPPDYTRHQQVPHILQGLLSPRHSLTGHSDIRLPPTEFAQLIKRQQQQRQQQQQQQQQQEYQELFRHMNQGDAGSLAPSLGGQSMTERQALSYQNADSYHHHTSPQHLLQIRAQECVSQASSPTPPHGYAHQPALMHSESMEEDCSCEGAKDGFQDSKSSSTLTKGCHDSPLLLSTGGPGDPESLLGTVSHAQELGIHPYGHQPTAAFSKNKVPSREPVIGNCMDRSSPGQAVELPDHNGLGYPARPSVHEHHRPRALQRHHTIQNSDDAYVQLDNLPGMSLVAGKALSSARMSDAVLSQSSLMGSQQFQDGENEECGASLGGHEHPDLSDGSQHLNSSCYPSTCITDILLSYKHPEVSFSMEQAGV
Tyrosine-protein kinase Lyn (Homo sapiens), sequence (P07948 2-512 limits assumed): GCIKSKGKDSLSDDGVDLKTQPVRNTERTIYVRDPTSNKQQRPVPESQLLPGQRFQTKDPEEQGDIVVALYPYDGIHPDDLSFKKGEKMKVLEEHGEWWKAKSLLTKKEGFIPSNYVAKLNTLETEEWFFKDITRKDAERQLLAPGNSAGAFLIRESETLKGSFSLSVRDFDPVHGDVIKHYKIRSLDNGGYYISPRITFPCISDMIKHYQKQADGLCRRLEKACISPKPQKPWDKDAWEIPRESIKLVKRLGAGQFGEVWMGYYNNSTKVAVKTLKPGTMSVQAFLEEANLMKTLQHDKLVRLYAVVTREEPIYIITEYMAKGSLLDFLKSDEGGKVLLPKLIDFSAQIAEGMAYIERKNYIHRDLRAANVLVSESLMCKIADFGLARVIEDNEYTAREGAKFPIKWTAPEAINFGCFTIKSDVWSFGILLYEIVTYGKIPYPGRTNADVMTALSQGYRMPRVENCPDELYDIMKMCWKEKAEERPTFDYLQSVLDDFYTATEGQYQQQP

Turning to `COc1ccccc1-n1c(-c2cc(O)ccc2C)cn2c3c(=O)[nH]c(=O)n(C)c3nc12`, the Activity was determined as 84% in assay [1]; 78% in assay [2]; 77% in assay [3]; 0.6% in [4]; 2.9% in [5]; 96% in assay [6]. Besides, the Activity in assay [7] was found to be 0.4%; in [8], 32%; in [9], 80%; in assay [10] it was 98%; in [11] it was 0%; in assay [12], 79%. Moreover, the Activity came to 104% in assay [13]; 88% in assay [14]; 104% in [15]; 21% in [16]; 78% in assay [17]; 89% in assay [18]. The compound further showed an IC50 against Ephrin type-A receptor 1 of 2.9 nM.

As for `COc1ccccc1-n1c(-c2ccccc2C)cn2c3c(=O)[nH]c(=O)n(C)c3nc12`, the Activity in [19] is 99%; in [20] it was 104%; in assay [21] it was 78%; in assay [22] it was 10%; in assay [23], 87%; in [24] it was 136%. Further, in assay [25], the Activity is 91%.

The record behind these values is ChEMBL document CHEMBL1154183, “Structure-based optimization of potent and selective inhibitors of the tyrosine kinase erythropoietin producing human hepatocellular carcinoma receptor B4 (EphB4)” (J Med Chem, 2009).
